In ChEMBL document CHEMBL4346672, “Antimicrobial and KPC/AmpC inhibitory activity of functionalized benzosiloxaboroles” (Eur J Med Chem, 2019):
≈ marks a conversion by molar mass, not a printed value. Calls of active or inactive are those of the source. The rule behind the calls is not given here.

System: Meyerozyma guilliermondii
Experiment: Antifungal activity against Candida guilliermondii IBA 155 assessed as decrease in fungal cell growth at 0.78 to 12.5 mg/L incubated for 24 hrs by CLSI broth dilution method
Format: functional
Conditions: IBA 155, 24 h
Summary of the method: (§1)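 Yeast broth dilution in RPMI 1640 with 2% glucose, compounds in DMSO. Yeasts pre-grown on Sabouraud dextrose agar. Growth read after 35 °C, 24 h.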

MIC [µg/mL] | SMILES
> 400 | C[Si]1(C)OB(O)c2cc(C=O)cc(F)c21

System: Bordetella bronchiseptica
Experiment: Antibacterial activity against Bordetella bronchiseptica ATCC 4617 assessed as diameter of zone inhibition measured after 18 hrs by CLSI disc diffusion method
Format: functional
Conditions: not given
Summary of the method: (§2)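 Disc diffusion on Mueller-Hinton II agar. Compounds dissolved in DMSO. Strains stored at -80 °C and subcultured twice on tryptic soy agar before testing. Inhibition zones read after 35 °C, 18 h.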

SMILES | diameter of the inhibition zone (DIZ)
C[Si]1(C)OB(O)c2cc(C=O)cc(F)c21 | inactive

System: Meyerozyma guilliermondii
Experiment: Antifungal activity against Candida guilliermondii IBA 155 assessed as diameter of zone inhibition incubated for 24 hrs by CLSI disc diffusion method
Format: functional
Conditions: not given
Summary of the method: (§3)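 Yeast disc diffusion on Mueller-Hinton agar supplemented with 2% glucose and 0.5 mg/L methylene blue. Compounds in DMSO. Yeasts subcultured on Sabouraud dextrose agar before testing. Zones read after 35 °C, 24 h.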

SMILES | diameter of the inhibition zone (DIZ)
C[Si]1(C)OB(O)c2cc(C=O)cc(F)c21 | inactive

System: Enterococcus faecalis
Experiment: Antibacterial activity against Enterococcus faecalis ATCC 29212 measured after 18 hrs by CLSI broth dilution method
Format: functional
Conditions: ATCC 29212, 18 h
Summary of the method: (§4)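 Broth MIC in Mueller-Hinton II broth following CLSI, compounds dissolved in DMSO. Strains subcultured twice on tryptic soy agar before testing. Growth read after 35 °C, 18 h.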

MIC [µg/mL] | SMILES
400 (≈ 1790 µM) | C[Si]1(C)OB(O)c2cc(C=O)cc(F)c21

System: Candida albicans
Experiment: Antifungal activity against Candida albicans ATCC 90028 assessed as diameter of zone inhibition incubated for 24 hrs by CLSI disc diffusion method
Format: functional
Conditions: not given
Summary of the method: as §3

SMILES | diameter of the inhibition zone (DIZ)
C[Si]1(C)OB(O)c2cc(C=O)cc(F)c21 | inactive

System: Candida tropicalis
Experiment: Antifungal activity against Candida tropicalis IBA 171 assessed as diameter of zone inhibition incubated for 24 hrs by CLSI disc diffusion method
Format: functional
Conditions: not given
Summary of the method: as §3

SMILES | diameter of the inhibition zone (DIZ)
C[Si]1(C)OB(O)c2cc(C=O)cc(F)c21 | inactive

System: Staphylococcus aureus
Experiment: Antibacterial activity against Staphylococcus aureus ATCC 6538P measured after 18 hrs by CLSI broth dilution method
Format: functional
Conditions: not given
Summary of the method: as §4

MIC [µg/mL] | SMILES
25 (≈ 112 µM) | C[Si]1(C)OB(O)c2cc(C=O)cc(F)c21

System: Klebsiella pneumoniae
Experiment: Antibacterial activity against Klebsiella pneumoniae ATCC 13883 measured after 18 hrs by CLSI broth dilution method
Format: functional
Conditions: ATCC 13883, 18 h
Summary of the method: as §4

MIC [µg/mL] | SMILES
> 400 | C[Si]1(C)OB(O)c2cc(C=O)cc(F)c21

System: Enterococcus faecalis
Experiment: Antibacterial activity against Enterococcus faecalis ATCC 29212 assessed as diameter of zone inhibition measured after 18 hrs by CLSI disc diffusion method
Format: functional
Conditions: not given
Summary of the method: as §2

SMILES | diameter of the inhibition zone (DIZ)
C[Si]1(C)OB(O)c2cc(C=O)cc(F)c21 | inactive

System: Burkholderia cepacia
Experiment: Antibacterial activity against Burkholderia cepacia ATCC 25416 measured after 18 hrs by CLSI broth dilution method
Format: functional
Conditions: ATCC 25416, 18 h
Summary of the method: as §4

MIC [µg/mL] | SMILES
> 400 | C[Si]1(C)OB(O)c2cc(C=O)cc(F)c21

System: Enterococcus faecium
Experiment: Antibacterial activity against Enterococcus faecium ATCC 6057 assessed as diameter of zone inhibition measured after 18 hrs by CLSI disc diffusion method
Format: functional
Conditions: not given
Summary of the method: as §2

SMILES | diameter of the inhibition zone (DIZ)
C[Si]1(C)OB(O)c2cc(C=O)cc(F)c21 | inactive

System: Candida parapsilosis
Experiment: Antifungal activity against Candida parapsilosis ATCC 22019 assessed as diameter of zone inhibition incubated for 24 hrs by CLSI disc diffusion method
Format: functional
Conditions: not given
Summary of the method: as §3

SMILES | diameter of the inhibition zone (DIZ)
C[Si]1(C)OB(O)c2cc(C=O)cc(F)c21 | inactive

System: Escherichia coli
Experiment: Antibacterial activity against Escherichia coli ATCC 25922 assessed as fold reduction of MIC in presence of efflux pump inhibitor PAbetaN incubated for 18 hrs by CLSI broth microdilution method
Format: functional
Conditions: not given
Summary of the method: (§5)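 MICs determined with and without PAβN at 50 mg/L in Mueller-Hinton broth containing 1 mM MgSO₄. 2-fold serial dilutions per CLSI. Fold change taken from the paired MICs after 35 °C, 18 h.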

SMILES | fold change (FC)
C[Si]1(C)OB(O)c2cc(C=O)cc(F)c21 | 16

System: Serratia marcescens
Conditions: ATCC 13880

SMILES | DIZ
C[Si]1(C)OB(O)c2cc(C=O)cc(F)c21 | inactive

System: Serratia marcescens
Experiment: Antibacterial activity against Serratia marcescens ATCC 13880 measured after 18 hrs by CLSI broth dilution method
Format: functional
Conditions: ATCC 13880, 18 h
Summary of the method: as §4

MIC [µg/mL] | SMILES
> 400 | C[Si]1(C)OB(O)c2cc(C=O)cc(F)c21

System: Enterococcus faecium
Experiment: Antibacterial activity against Enterococcus faecium ATCC 6057 measured after 18 hrs by CLSI broth dilution method
Format: functional
Conditions: ATCC 6057, 18 h
Summary of the method: as §4

MIC [µg/mL] | SMILES
200 (≈ 893 µM) | C[Si]1(C)OB(O)c2cc(C=O)cc(F)c21

System: Burkholderia cepacia
Experiment: Antibacterial activity against Burkholderia cepacia ATCC 25416 assessed as diameter of zone inhibition measured after 18 hrs by CLSI disc diffusion method
Format: functional
Conditions: not given
Summary of the method: as §2

SMILES | diameter of the inhibition zone (DIZ)
C[Si]1(C)OB(O)c2cc(C=O)cc(F)c21 | inactive

System: Acinetobacter baumannii
Experiment: Antibacterial activity against Acinetobacter baumannii ATCC 19606 assessed as diameter of zone inhibition measured after 18 hrs by CLSI disc diffusion method
Format: functional
Conditions: not given
Summary of the method: as §2

SMILES | diameter of the inhibition zone (DIZ)
C[Si]1(C)OB(O)c2cc(C=O)cc(F)c21 | inactive

System: Pseudomonas aeruginosa
Experiment: Antibacterial activity against Pseudomonas aeruginosa ATCC 27853 measured after 18 hrs by CLSI broth dilution method
Format: functional
Conditions: ATCC 27853, 18 h
Summary of the method: as §4

MIC [µg/mL] | SMILES
> 400 | C[Si]1(C)OB(O)c2cc(C=O)cc(F)c21

System: Enterobacter cloacae
Experiment: Antibacterial activity against Enterobacter cloacae DSM 6234 measured after 18 hrs by CLSI broth dilution method
Format: functional
Conditions: DSM 6234, 18 h
Summary of the method: as §4

MIC [µg/mL] | SMILES
> 400 | C[Si]1(C)OB(O)c2cc(C=O)cc(F)c21

System: Proteus mirabilis
Experiment: Antibacterial activity against Proteus mirabilis ATCC 12453 assessed as fold reduction of MIC in presence of efflux pump inhibitor PAbetaN incubated for 18 hrs by broth microdilution method
Format: functional
Conditions: not given
Summary of the method: as §5

SMILES | fold change (FC)
C[Si]1(C)OB(O)c2cc(C=O)cc(F)c21 | 4

System: Bordetella bronchiseptica
Experiment: Antibacterial activity against Bordetella bronchiseptica ATCC 4617 measured after 18 hrs by CLSI broth dilution method
Format: functional
Conditions: ATCC 4617, 18 h
Summary of the method: as §4

MIC [µg/mL] | SMILES
> 400 | C[Si]1(C)OB(O)c2cc(C=O)cc(F)c21

System: Bacillus subtilis
Experiment: Antibacterial activity against Bacillus subtilis ATCC 6633 assessed as diameter of zone inhibition measured after 18 hrs by CLSI disc diffusion method
Format: functional
Conditions: not given
Summary of the method: as §2

SMILES | diameter of the inhibition zone (DIZ) [mm]
C[Si]1(C)OB(O)c2cc(C=O)cc(F)c21 | 22

System: Proteus mirabilis
Experiment: Antibacterial activity against Proteus mirabilis ATCC 12453 assessed as diameter of zone inhibition measured after 18 hrs by CLSI disc diffusion method
Format: functional
Conditions: not given
Summary of the method: as §2

SMILES | diameter of the inhibition zone (DIZ)
C[Si]1(C)OB(O)c2cc(C=O)cc(F)c21 | inactive

System: Klebsiella pneumoniae
Experiment: Antibacterial activity against Klebsiella pneumoniae ATCC 13883 assessed as fold reduction of MIC in presence of efflux pump inhibitor PAbetaN incubated for 18 hrs by broth microdilution method
Format: functional
Conditions: not given
Summary of the method: as §5

SMILES | fold change (FC)
C[Si]1(C)OB(O)c2cc(C=O)cc(F)c21 | 8

System: Candida parapsilosis
Experiment: Antifungal activity against Candida parapsilosis ATCC 22019 assessed as decrease in fungal cell growth at 0.78 to 12.5 mg/L incubated for 24 hrs by CLSI broth dilution method
Format: functional
Conditions: Lodderomyces parapsilosis, ATCC 22019, 24 h
Summary of the method: as §1

MIC [µg/mL] | SMILES
400 (≈ 1790 µM) | C[Si]1(C)OB(O)c2cc(C=O)cc(F)c21

System: not listed separately
Experiment: Dissociation constant, pKa1 of compound in 0.1 M NaOH by potentiometric analysis
Format: physicochemical
Conditions: not given

pKa | SMILES
5.6 | C[Si]1(C)OB(O)c2cc(C=O)cc(F)c21

System: Staphylococcus aureus
Experiment: Antibacterial activity against Staphylococcus aureus ATCC 6538P assessed as diameter of zone inhibition measured after 18 hrs by CLSI disc diffusion method
Format: functional
Conditions: not given
Summary of the method: as §2

SMILES | diameter of the inhibition zone (DIZ) [mm]
C[Si]1(C)OB(O)c2cc(C=O)cc(F)c21 | 22

System: Escherichia coli
Experiment: Antibacterial activity against Escherichia coli ATCC 25922 assessed as diameter of zone inhibition measured after 18 hrs by CLSI disc diffusion method
Format: functional
Conditions: not given
Summary of the method: as §2

SMILES | diameter of the inhibition zone (DIZ)
C[Si]1(C)OB(O)c2cc(C=O)cc(F)c21 | inactive

System: Stenotrophomonas maltophilia
Experiment: Antibacterial activity against Stenotrophomonas maltophilia ATCC 13637 assessed as fold reduction of MIC in presence of efflux pump inhibitor PAbetaN incubated for 18 hrs by broth microdilution method
Format: functional
Conditions: not given
Summary of the method: as §5

SMILES | fold change (FC)
C[Si]1(C)OB(O)c2cc(C=O)cc(F)c21 | 8

System: Klebsiella pneumoniae
Conditions: ATCC 13883

SMILES | DIZ
C[Si]1(C)OB(O)c2cc(C=O)cc(F)c21 | inactive

System: Acinetobacter baumannii
Experiment: Antibacterial activity against Acinetobacter baumannii ATCC 19606 measured after 18 hrs by CLSI broth dilution method
Format: functional
Conditions: ATCC 19606, 18 h
Summary of the method: as §4

MIC [µg/mL] | SMILES
> 400 | C[Si]1(C)OB(O)c2cc(C=O)cc(F)c21

System: Stenotrophomonas maltophilia
Experiment: Antibacterial activity against Stenotrophomonas maltophilia ATCC 13637 measured after 18 hrs by CLSI broth dilution method
Format: functional
Conditions: ATCC 13637, 18 h
Summary of the method: as §4

MIC [µg/mL] | SMILES
> 400 | C[Si]1(C)OB(O)c2cc(C=O)cc(F)c21

System: Pichia kudriavzevii
Experiment: Antifungal activity against Candida krusei ATCC 6258 assessed as diameter of zone inhibition incubated for 24 hrs by CLSI disc diffusion method
Format: functional
Conditions: not given
Summary of the method: as §3

SMILES | diameter of the inhibition zone (DIZ)
C[Si]1(C)OB(O)c2cc(C=O)cc(F)c21 | inactive

System: Proteus mirabilis
Experiment: Antibacterial activity against Proteus mirabilis ATCC 12453 measured after 18 hrs by CLSI broth dilution method
Format: functional
Conditions: ATCC 12453, 18 h
Summary of the method: as §4

MIC [µg/mL] | SMILES
> 400 | C[Si]1(C)OB(O)c2cc(C=O)cc(F)c21

System: Staphylococcus epidermidis
Experiment: Antibacterial activity against Staphylococcus epidermidis ATCC 12228 assessed as diameter of zone inhibition measured after 18 hrs by CLSI disc diffusion method
Format: functional
Conditions: not given
Summary of the method: as §2

SMILES | diameter of the inhibition zone (DIZ) [mm]
C[Si]1(C)OB(O)c2cc(C=O)cc(F)c21 | 31
